We go through 36 compounds from ChEMBL document CHEMBL1914317, “Triazole ring-opening leads to the discovery of potent nonsteroidal 17β-hydroxysteroid dehydrogenase type 2 inhibitors” (Eur J Med Chem, 2011).

The source made the active and inactive calls. No cut-off for these calls is given here.

Experiment [1] has as its target T1, Estrogen receptor (Homo sapiens) (UniProt P03372).
T1 sequence (whole entry): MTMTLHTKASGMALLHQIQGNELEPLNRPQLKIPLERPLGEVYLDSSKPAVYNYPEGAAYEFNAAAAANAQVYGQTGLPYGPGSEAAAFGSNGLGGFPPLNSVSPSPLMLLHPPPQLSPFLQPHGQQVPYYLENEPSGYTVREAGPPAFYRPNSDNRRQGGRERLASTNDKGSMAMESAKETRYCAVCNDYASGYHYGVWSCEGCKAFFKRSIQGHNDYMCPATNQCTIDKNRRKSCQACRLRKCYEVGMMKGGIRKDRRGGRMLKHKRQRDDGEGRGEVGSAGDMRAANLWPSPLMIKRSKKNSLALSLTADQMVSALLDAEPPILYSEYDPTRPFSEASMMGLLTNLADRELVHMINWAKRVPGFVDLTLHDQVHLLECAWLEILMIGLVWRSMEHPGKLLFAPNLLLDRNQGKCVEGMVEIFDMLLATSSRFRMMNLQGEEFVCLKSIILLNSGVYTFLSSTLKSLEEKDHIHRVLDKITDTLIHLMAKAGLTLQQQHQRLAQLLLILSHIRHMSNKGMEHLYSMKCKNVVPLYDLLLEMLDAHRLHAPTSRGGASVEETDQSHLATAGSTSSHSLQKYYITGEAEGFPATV
Put plainly: Displacement of [3H]estradiol from human recombinant ERalpha assessed as relative binding affinity after 1 hr by liquid scintillation counting relative to estradiol. The procedure, abridged: (§1)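 Recombinant human ERα or ERβ (0.25 pmol) incubated with [3H]-E2 (10 nM) plus test compound, 1 h at room temperature; compound in DMSO (5% final). Nonspecific binding defined with diethylstilbestrol (10 µM). Receptor–ligand complexes captured on hydroxyapatite, washed, resuspended in ethanol, counted by liquid scintillation.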
(Loss of bound radioactivity is the signal in a displacement assay; it reports binding, not function.)

Experiment [2] deals with Estrogen receptor beta (Homo sapiens) (UniProt Q92731). Put plainly: Displacement of [3H]estradiol from human recombinant ERbeta assessed as relative binding affinity after 1 hr by liquid scintillation counting relative to estradiol. An outline of the steps: as §1
The species entered for another experiment is Homo sapiens. Put plainly: Selectivity ratio of IC50 for human placental 17beta-HSD1 to IC50 for human placental 17beta-HSD2.
Experiment [3] deals with T2, 17-beta-hydroxysteroid dehydrogenase type 2 (Homo sapiens) (UniProt P37059).
T2 sequence (whole entry): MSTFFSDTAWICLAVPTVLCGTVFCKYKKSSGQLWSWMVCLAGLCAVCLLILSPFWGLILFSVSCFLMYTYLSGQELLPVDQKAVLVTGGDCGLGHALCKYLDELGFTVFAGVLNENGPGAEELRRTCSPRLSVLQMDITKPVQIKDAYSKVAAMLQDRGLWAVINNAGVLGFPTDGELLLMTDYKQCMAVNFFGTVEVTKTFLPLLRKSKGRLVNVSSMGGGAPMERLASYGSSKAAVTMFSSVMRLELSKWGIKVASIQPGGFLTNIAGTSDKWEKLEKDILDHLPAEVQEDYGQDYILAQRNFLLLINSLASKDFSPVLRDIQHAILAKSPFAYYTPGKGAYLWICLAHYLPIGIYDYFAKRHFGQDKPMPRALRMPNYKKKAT
As to the kind of experiment: Inhibition of 17beta-HSD2. As to conditions: concentration not given here. The procedure, abridged: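 Human placental microsomal fraction (150,000 g) with NAD+ 1500 µM, 37 °C, in 50 mM phosphate buffer containing 20% glycerol and 1 mM EDTA; DMSO 1% final. Started with unlabelled plus [3H]-E2 (500 nM final), run 20 min, stopped with HgCl2, ether-extracted. E1/E2 separated by HPLC with radioflow detection; % conversion = E1/(E1+E2)×100. At least three independent experiments.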

Experiment [4] deals with T2, 17-beta-hydroxysteroid dehydrogenase type 2 (Homo sapiens). Put plainly: Inhibition of human placental 17beta-HSD2 assessed as formation of [2,4,6,7-3H]-estrone using [2,4,6,7-3H]-estradiol as substrate at 1 uM after 20 mins by radio flow detector-based HPLC analysis in presence of NAD+ as cofactor.
Experiment [5] deals with T3, 17-beta-hydroxysteroid dehydrogenase type 1 (Homo sapiens) (UniProt P14061).
T3 sequence (whole entry): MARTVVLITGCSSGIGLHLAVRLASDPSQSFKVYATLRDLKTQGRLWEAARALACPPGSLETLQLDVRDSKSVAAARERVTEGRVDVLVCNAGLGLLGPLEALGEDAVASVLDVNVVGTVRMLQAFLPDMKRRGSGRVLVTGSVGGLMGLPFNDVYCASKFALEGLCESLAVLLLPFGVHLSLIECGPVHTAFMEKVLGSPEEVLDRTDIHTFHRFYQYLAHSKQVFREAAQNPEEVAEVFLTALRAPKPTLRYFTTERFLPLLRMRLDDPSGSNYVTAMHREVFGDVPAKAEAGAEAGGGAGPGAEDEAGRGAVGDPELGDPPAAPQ
Put plainly: Inhibition of human placental 17beta-HSD1 using [2,4,6,7-3H]-estrone as substrate at 1 uM after 10 mins by radio flow detector-based HPLC analysis in presence of NADH as cofactor. An outline of the steps:
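Placental enzyme from the cytosolic fraction after ammonium sulfate precipitation. Incubated with NADH 500 µM, test compound and unlabelled plus [3H]-E1 (500 nM final), 10 min at 37 °C. Stopped, extracted, and steroids separated by HPLC with radioflow detection, as for the type 2 assay.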

Experiment [6] concerns the target T4, 17-beta-hydroxysteroid dehydrogenase type 2 (Homo sapiens, UniProt P37059).
T4 sequence (P37059 whole entry): T2 sequence (whole entry)
Put plainly: Inhibition of human placental 17beta-HSD2 assessed as formation of [2,4,6,7-3H]-estrone using [2,4,6,7-3H]-estradiol as substrate after 20 mins by radio flow detector-based HPLC analysis in presence of NAD+ as cofactor.

In experiment [7] the target is T5, 17-beta-hydroxysteroid dehydrogenase type 1 (Homo sapiens, UniProt P14061).
T5 sequence (P14061 whole entry): T3 sequence (whole entry)
Put plainly: Inhibition of human placental 17beta-HSD1 using [2,4,6,7-3H]-estrone as substrate after 10 mins by radio flow detector-based HPLC analysis in presence of NADH as cofactor. An outline of the steps: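 Enzyme was the ammonium sulfate–precipitated cytosolic fraction of fresh homogenised human placenta. It was incubated at 37 °C for 10 min with NADH (500 µM), inhibitor, and unlabelled plus [3H]-E1 (final 500 nM, 0.15 µCi). Reaction stopped with HgCl2, then ether extraction. E1/E2 were separated by HPLC with radioflow detection.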

Chain of Estrogen receptor beta (Homo sapiens) (Q92731 whole entry): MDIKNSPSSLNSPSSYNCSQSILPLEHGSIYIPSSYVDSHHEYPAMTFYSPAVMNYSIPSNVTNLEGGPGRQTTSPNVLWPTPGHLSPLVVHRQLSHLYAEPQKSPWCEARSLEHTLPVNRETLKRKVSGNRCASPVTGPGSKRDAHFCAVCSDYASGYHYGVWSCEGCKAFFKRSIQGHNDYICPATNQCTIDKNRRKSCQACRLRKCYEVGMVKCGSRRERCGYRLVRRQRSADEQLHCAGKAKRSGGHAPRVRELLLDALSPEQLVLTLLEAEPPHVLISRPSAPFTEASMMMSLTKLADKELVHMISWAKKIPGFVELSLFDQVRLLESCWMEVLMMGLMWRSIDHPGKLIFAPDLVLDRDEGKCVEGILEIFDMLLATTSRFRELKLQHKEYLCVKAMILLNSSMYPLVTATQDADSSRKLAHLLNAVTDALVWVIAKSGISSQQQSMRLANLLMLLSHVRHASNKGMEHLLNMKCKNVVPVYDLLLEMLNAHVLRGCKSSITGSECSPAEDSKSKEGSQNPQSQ

For `COc1ccccc1-c1ccc(C(=O)N(C)Cc2ccccc2)s1`, the RBA in experiment [1] and in experiment [2] was < 0.1% throughout.

As for `CN(Cc1cccc(O)c1)C(=O)c1ccc(-c2cccc(O)c2)cc1`, the RBA in experiment [1] and in experiment [2] was < 0.1% throughout.

As for `COc1cccc(-c2ccc(C(=O)N(C)Cc3cccc(O)c3)s2)c1F`, the Ratio IC50 in the experiment listed under Homo sapiens turned out to be 73. Further, the RBA in experiment [1] and in experiment [2] was < 0.1% throughout.

In the case of `COc1ccc(-c2ccc(C(=O)N(C)Cc3cccc(O)c3)s2)cc1`, the Ratio IC50 in the experiment listed under Homo sapiens was > 250. Further, the RBA in experiment [1] and in experiment [2] was < 0.1% in each case.

With `COc1cccc(CN(C)C(=O)c2cccc(-c3cccc(OC)c3)c2)c1`, the RBA in experiment [1] and in experiment [2] was < 0.1% each time.

A word on the inhibition: it is the relative decrease from the control value, in per cent. Consider `Cn1nc(-c2cccc(O)c2)nc1-c1ccc(-c2cccc(O)c2)cc1`, for which, in experiment [3], the inhibition was determined as 42%.

In the case of `Cc1cccc(-c2ccc(C(=O)N(C)Cc3cccc(O)c3)s2)c1`, in the experiment listed under Homo sapiens, the Ratio IC50 came out at 65. The RBA in experiment [1] and in experiment [2] was < 0.1% throughout.

`COc1cccc(CN(C)C(=O)c2ccc(-c3ccccc3)s2)c1`: the RBA in experiment [1] and in experiment [2] was < 0.1% each time.

Consider `CN(Cc1cccc(O)c1)C(=O)c1cccc(-c2cccc(O)c2)c1`, for which the Ratio IC50 in the experiment filed under Homo sapiens was 8. The RBA in experiment [1] and in experiment [2] was < 0.1% throughout.

`CN(C(=O)Cc1cccc(O)c1)c1cccc(-c2ccc(O)cc2)c1`: the inhibition in experiment [4] amounted to 39%. Further, the inhibition entry in experiment [5] was “inactive”. Also, the RBA in experiment [1] and in experiment [2] was < 0.1% each time.

Regarding `COc1ccc(-c2ccc(C(=O)N(C)Cc3cccc(OC)c3)s2)cc1`, the RBA in experiment [1] and in experiment [2] was < 0.1% each time.

With `CN(Cc1cccc(O)c1)C(=O)c1ccc(-c2ccc(C#N)cc2)s1`, the RBA in experiment [1] and in experiment [2] was < 0.1% throughout.

Regarding `CN(Cc1ccccc1)C(=O)c1ccc(-c2cccc(O)c2)s1`, the RBA in experiment [1] and in experiment [2] was < 0.1% each time.

In the case of `CN(Cc1cccc(O)c1)C(=O)c1ccc(-c2cccc(O)c2F)s1`, the RBA in experiment [1] and in experiment [2] was < 0.1% in each case.

Regarding `COc1cccc(CN(C)C(=O)c2ccc(-c3cccc(OC)c3)cc2)c1`, the RBA in experiment [1] and in experiment [2] was < 0.1% throughout.

For `C[C@]12CC[C@@H]3c4ccc(O)cc4CC[C@H]3[C@@H]1CC[C@@]21CCCC(=O)O1`, the results for the inhibition in experiment [4] and in experiment [3] were 65% and 62%, respectively. Further, the RBA in experiment [1] and in experiment [2] was < 0.1% each time.

For the compound `COc1ccc(-c2cccc(C(=O)N(C)Cc3cccc(OC)c3)c2)cc1`, the inhibition in experiment [4] amounted to 11%. Also, the inhibition entry in experiment [5] is “inactive”. Besides, the RBA in experiment [1] and in experiment [2] was < 0.1% each time.

Consider `COc1cccc(CN(C)C(=O)c2ccc(-c3ccc(C#N)cc3)s2)c1`, for which the inhibition result in experiment [4] and in experiment [5] was “inactive” throughout. Further, the RBA in experiment [1] and in experiment [2] was < 0.1% in each case.

On to `Cc1cccc(-c2ccc(C(=O)N(C)Cc3cccc(O)c3)cc2)c1`, for which the RBA in experiment [1] and in experiment [2] was < 0.1% throughout.

As to `Cn1nc(-c2cccc(O)c2)nc1-c1ccc(-c2cccc(O)c2)s1`, the inhibition in experiment [3] stood at 30%.

On to `COc1cccc(CN(C)C(=O)c2ccc(-c3cccc(OC)c3)s2)c1`, for which the Ratio IC50 in the experiment listed under Homo sapiens is > 250. Further, the RBA in experiment [1] and in experiment [2] was < 0.1% in each case.

On to `COc1cccc(CN(C)C(=O)c2ccc(-c3ccccc3OC)s2)c1`, for which the inhibition in experiment [4] is 49%. Moreover, the inhibition entry in experiment [5] was “inactive”. The RBA in experiment [1] and in experiment [2] was < 0.1% throughout.

Regarding `CN(Cc1cccc(O)c1)C(=O)c1ccc(-c2ccc(F)cc2)s1`, the RBA in experiment [1] and in experiment [2] was < 0.1% in each case.

`CN(Cc1cccc(O)c1)C(=O)c1ccc(-c2ccccc2)s1`: the RBA in experiment [1] and in experiment [2] was < 0.1% throughout.

Regarding `COc1cccc(CN(C)C(=O)c2ccc(-c3cccc(C)c3)cc2)c1`, the Ratio IC50 in the experiment listed under Homo sapiens is > 375. For the same compound, the RBA in experiment [1] and in experiment [2] was < 0.1% in each case.

On to `COc1cccc(-c2ccc(C(=O)N(C)Cc3ccccc3)s2)c1`, for which the RBA in experiment [1] and in experiment [2] was < 0.1% each time.

What is called IC50 is the concentration that gives 50% inhibition. In the case of `CN1C(=O)C[C@@H](c2ccccc2)[C@H]1[C@H](O)c1ccc(-c2cccnc2)s1`, in experiment [6], the IC50 was 50 nM.

With `COc1ccc(-c2ccc(C(=O)N(C)Cc3ccccc3)s2)cc1`, the RBA in experiment [1] and in experiment [2] was < 0.1% throughout.

As to `CN(Cc1cccc(O)c1)C(=O)c1cccc(-c2ccc(O)cc2)c1`, the RBA in experiment [1] and in experiment [2] was < 0.1% each time.

For the compound `CN(Cc1cccc(O)c1)C(=O)c1ccc(-c2ccc(O)cc2)s1`, the Ratio IC50 in the experiment filed under Homo sapiens was 15. Further, the RBA in experiment [1] and in experiment [2] was < 0.1% each time.

On to `CN(Cc1cccc(O)c1)C(=O)c1ccc(-c2cccc(N(C)C)c2)s1`, for which, in the experiment filed under Homo sapiens, the Ratio IC50 stood at 75. Moreover, the RBA in experiment [1] and in experiment [2] was < 0.1% throughout.

As to `CN(Cc1ccccc1)C(=O)c1ccc(-c2ccc(O)cc2)s1`, the RBA in experiment [1] and in experiment [2] was < 0.1% in each case.

Turning to `CN(Cc1cccc(O)c1)C(=O)c1ccc(-c2cccc(F)c2)s1`, in the experiment listed under Homo sapiens, the Ratio IC50 is 10. Moreover, the RBA in experiment [1] and in experiment [2] was < 0.1% throughout.

As for `CN(Cc1cccc(O)c1)C(=O)c1ccc(-c2cccc(O)c2)s1`, in experiment [7], the IC50 was 5.45 µM. For the same compound, in the experiment listed under Homo sapiens, the Ratio IC50 turned out to be 14. Moreover, the RBA in experiment [1] and in experiment [2] was < 0.1% each time.

For the compound `CN(Cc1ccccc1)C(=O)c1ccc(-c2ccccc2O)s1`, the RBA in experiment [1] and in experiment [2] was < 0.1% in each case.

With `CN(Cc1cccc(O)c1)C(=O)c1ccc(-c2ccccc2O)s1`, the Ratio IC50 in the experiment listed under Homo sapiens was determined as 20. Further, the RBA in experiment [1] and in experiment [2] was < 0.1% in each case.
